Test results published in ChEMBL document CHEMBL1275269, “Cyclization of some carbothioamide derivatives containing antipyrine and triazole moieties and investigation of their antimicrobial activities” (2010).
Calls of active or inactive are those of the source. The rule behind the calls is not given here.

Columns and labels:
Klebsiella aerogenes = experiment: Antibacterial activity against Enterobacter aerogenes ATCC 13048 after 18 hrs by agar-well diffusion method; format: functional; also: test concentration or dose not given here
How it was run: (§1)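 Microorganisms flood-inoculated onto the surface of Mueller-Hinton agar or Sabouraud dextrose agar, then dried. 5 mm diameter wells cut into the agar with a sterile cork-borer.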

[1] = tested on: Mycolicibacterium smegmatis; experiment: Antibacterial activity against Mycobacterium smegmatis ATCC 607 after 18 hrs by agar-well diffusion method; format: functional; how it was run: as §1; also: test concentration or dose not given here
Bacillus cereus = experiment: Antibacterial activity against Bacillus cereus 702 after 18 hrs by agar-well diffusion method; format: functional; how it was run: as §1; also: test concentration or dose not given here
Enterococcus faecalis = experiment: Antibacterial activity against Enterococcus faecalis ATCC 29212 after 18 hrs by agar-well diffusion method; format: functional; how it was run: as §1; also: test concentration or dose not given here
Aspergillus niger = experiment: Antifungal activity against Aspergillus niger RSKK 4017 after 18 hrs by agar-well diffusion method; format: functional, organism-based; how it was run: as §1
Candida albicans = experiment: Antifungal activity against Candida albicans ATCC 60193 after 18 hrs by agar-well diffusion method; format: functional
How it was run: (§2)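 Yeast flood-inoculated onto Sabouraud dextrose agar and dried. Five-millimetre wells were cut with a sterile cork-borer, and test substance was delivered into each well.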

Saccharomyces cerevisiae = experiment: Antifungal activity against Saccharomyces cerevisiae RSKK 251 after 18 hrs by agar-well diffusion method; format: functional
How it was run: (§3)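 Organisms flood-inoculated onto the agar surface and dried. Five-millimetre wells were cut with a sterile cork-borer, and test substance was delivered into each well.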

Pseudomonas aeruginosa = experiment: Antibacterial activity against Pseudomonas aeruginosa ATCC 43288 after 18 hrs by agar-well diffusion method; format: functional; how it was run: as §1; also: test concentration or dose not given here
Staphylococcus aureus = experiment: Antibacterial activity against Staphylococcus aureus ATCC 25923 after 18 hrs by agar-well diffusion method; format: functional; how it was run: as §1; also: test concentration or dose not given here
Escherichia coli = experiment: Antibacterial activity against Escherichia coli ATCC 25922 after 18 hrs by agar-well diffusion method; format: functional; how it was run: as §1; also: test concentration or dose not given here
Candida tropicalis = experiment: Antifungal activity against Candida tropicalis ATCC 13803 after 18 hrs by agar-well diffusion method; format: functional; how it was run: as §2
[2] = tested on: Yersinia pseudotuberculosis; experiment: Antibacterial activity against Yersinia pseudotuberculosis ATCC 911 after 18 hrs by agar-well diffusion method; format: functional; how it was run: as §3

Row | Structure (SMILES) | inhibition zone (IZ) (Klebsiella aerogenes) | inhibition zone (IZ) [1] | inhibition zone (IZ) (Bacillus cereus) | inhibition zone (IZ) (Enterococcus faecalis) | Activity (Aspergillus niger) | Activity (Candida albicans) | Activity (Saccharomyces cerevisiae) | inhibition zone (IZ) (Pseudomonas aeruginosa) | inhibition zone (IZ) (Staphylococcus aureus) | inhibition zone (IZ) (Escherichia coli) | Activity (Candida tropicalis) | inhibition zone (IZ) [2]
1 | Cc1c(-n2c(Cc3ccc(Cl)cc3)nn(Cc3nnc(S)n3-c3ccccc3)c2=O)c(=O)n(-c2ccccc2)n1C | 25 mm | 34 mm | 30 mm | 20 mm | Active | Active | Active | 30 mm | 25 mm | 25 mm | Active | 30 mm
2 | Cc1c(-n2c(Cc3ccc(Cl)cc3)nn(CC(=O)NNC(=S)NCc3ccccc3)c2=O)c(=O)n(-c2ccccc2)n1C | 10 mm | 15 mm | 10 mm | 8 mm | Active | Active | Active | 10 mm | 10 mm | 15 mm | Active | 10 mm
3 | Cc1c(-n2c(Cc3ccc(Cl)cc3)nn(Cc3nnc(S)o3)c2=O)c(=O)n(-c2ccccc2)n1C | 30 mm | 38 mm | 30 mm | 28 mm | Active | Active | Active | 30 mm | 30 mm | 35 mm | Active | 30 mm
